According to ChEMBL document CHEMBL3232721, “4-Oxo-1,4-dihydro-quinoline-3-carboxamides as BACE-1 inhibitors: synthesis, biological evaluation and docking studies” (Eur J Med Chem, 2014):

Legend:
[1] = biological target: T1, Beta-secretase 1 (Homo sapiens, UniProt P56817); experiment: Inhibition of BACE-1 (unknown origin) at 10 uM by FRET assay relative to control
How it was run: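 FRET-based BACE-1 activity kit used per the kit protocol, except total reaction volume was cut to […]. Each compound tested at a single concentration of 10 µM. Result given as percent inhibition of BACE-1 activity, from two independent experiments.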

[2] = biological target: T1, Beta-secretase 1; experiment: Inhibition of BACE-1 (unknown origin) by FRET assay
How it was run: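 BACE-1 FRET kit assay following the kit protocol, with total reaction volume reduced to […]. Compounds exceeding 50% inhibition at the single-point screen were retested across several concentrations. IC50 derived from linear regression parameters, reported as the mean of at least two experiments.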

[3] = test system: HEK293; experiment: Cytotoxicity against HEK293 cells after 72 hrs by CellTiterGlo assay; assay type: cell-based; conditions: Homo sapiens, HEK293, 72 h
How it was run: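 HEK293 grown in DMEM with 10% FBS, 100 units/mL penicillin and 100 units/mL streptomycin at 37 °C, 5% CO2. Seeded at 1000 cells/well in 384-well format, then exposed to test agents from a top working level of […], serially diluted threefold ten more times. Staurosporine positive control. After 72 h, CellTiter Glo reagent (10%) added and ATP luminescence read. IC50 taken from log dose–viability curves.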

T1 sequence (P56817 whole entry): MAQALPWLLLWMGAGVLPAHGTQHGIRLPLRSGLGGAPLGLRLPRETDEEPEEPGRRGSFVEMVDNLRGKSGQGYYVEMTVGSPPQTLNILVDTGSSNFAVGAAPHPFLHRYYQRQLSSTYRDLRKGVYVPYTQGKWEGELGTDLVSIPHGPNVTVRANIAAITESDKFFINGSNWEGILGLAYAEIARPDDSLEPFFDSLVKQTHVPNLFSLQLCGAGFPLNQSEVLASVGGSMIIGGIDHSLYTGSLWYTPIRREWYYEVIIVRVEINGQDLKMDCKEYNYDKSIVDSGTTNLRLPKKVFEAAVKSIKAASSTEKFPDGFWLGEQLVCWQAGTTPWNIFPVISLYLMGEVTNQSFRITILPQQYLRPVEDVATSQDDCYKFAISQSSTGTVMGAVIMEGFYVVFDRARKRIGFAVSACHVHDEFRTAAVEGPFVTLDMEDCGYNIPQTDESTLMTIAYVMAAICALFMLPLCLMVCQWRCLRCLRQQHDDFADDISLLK

Compound	inhibition [1] [%]	IC50 [2] [µM]	IC50 [3] [µM]
CN[C@@H]1C[C@H]2O[C@@](C)([C@@H]1OC)n1c3ccccc3c3c4c(c5c6ccccc6n2c5c31)C(=O)NC4 [STAUROSPORINE]	–	–	0.056
COc1ccc(CNC(=O)c2c[nH]c3ccc(S(=O)(=O)Nc4cccc(C(F)(F)F)c4)cc3c2=O)cc1	50.4	7.04	> 50
O=C(NC1CCCCC1)c1c[nH]c2ccc(S(=O)(=O)Nc3cccc(C(F)(F)F)c3)cc2c1=O	65.6	7.18	> 50
O=C(NCc1cccc(F)c1)c1c[nH]c2ccc(S(=O)(=O)Nc3cccc(C(F)(F)F)c3)cc2c1=O	84.6	1.85	> 50
O=C(NCc1ccc2c(c1)OCO2)c1c[nH]c2ccccc2c1=O	11.3	–	–
O=C(NCc1ccco1)c1c[nH]c2ccc(S(=O)(=O)Nc3cccc(C(F)(F)F)c3)cc2c1=O	71.1	1.61	> 50
O=C(NCc1ccc(F)cc1)c1c[nH]c2ccc(S(=O)(=O)Nc3cccc(C(F)(F)F)c3)cc2c1=O	30.4	–	–
COc1cccc(CNC(=O)c2c[nH]c3ccc(S(=O)(=O)Nc4cccc(C(F)(F)F)c4)cc3c2=O)c1	73.5	2.2	> 50
Cc1ccccc1-c1ccc2[nH]cc(C(=O)NC3CCCCC3)c(=O)c2c1	77.8	11.5	> 50
O=C(NCc1cccnc1)c1c[nH]c2ccc(S(=O)(=O)Nc3cccc(C(F)(F)F)c3)cc2c1=O	35.7	–	–

The next lines start with results.

inhibition [1] [%]	IC50 [2] [µM]	Compound	IC50 [3] [µM]
77.6	1.89	Cc1ccccc1-c1ccc2[nH]cc(C(=O)NCc3cccc(Br)c3)c(=O)c2c1	> 50
67.4	6.18	Cc1ccccc1-c1ccc2[nH]cc(C(=O)NCc3cccc(C(F)(F)F)c3)c(=O)c2c1	> 50
12.3	–	Cc1ccccc1-c1ccc2[nH]cc(C(=O)NCc3cccc(F)c3)c(=O)c2c1	–
38.1	–	Cc1ccccc1-c1ccc2[nH]cc(C(=O)NCc3ccc(C(F)(F)F)cc3)c(=O)c2c1	–
32.9	–	Cc1ccccc1-c1ccc2[nH]cc(C(=O)NCc3ccco3)c(=O)c2c1	–
10.2	–	Cc1ccccc1-c1ccc2[nH]cc(C(=O)NCc3cccnc3)c(=O)c2c1	–
